Source: article PMC7395825 (OncoTargets and therapy, 2020)
Several values for one entry are separate records, joined by “and”; a condition that tells them apart may be missing. Equal entries are not always repeated. Where two headings read alike, the source gives them in different places.

Experiments:
HT-29 cancer cells [1] = experiment: Flow cytometric analysis of cell cycle growth arrest; assay type: cell-based, human
Summary of the method: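 HT-29 cells seeded in 6-well plates and grown 24 h at 37°C, 5% CO2. Medium renewed, then cells exposed to test compound for 24 h or 48 h at the stated levels, with untreated and etoposide-treated parallels. Cells trypsinised, washed and lysed in nuclei extraction buffer for 15 min in the dark. DNA stained with PI/RNase solution for 30–60 min in the dark. Flow cytometry, 1×10^4 events per sample, triplicate.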

LoVo cancer cells = experiment: MTT assay, in vitro antiproliferative activity, LoVo; assay type: cell-based; conditions: Homo sapiens, 48 h; for GI50: read-out: GI50 (50% growth inhibition); for IC50: read-out: IC50 (half maximal cytotoxic concentration)
Summary of the method: (§1)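 Cells kept in ATCC-recommended medium with 10% FBS and 1% penicillin/streptomycin at 37°C, 5% CO2, seeded at 8×10^3 cells/well. After 24 h, exposed 48 h to test compound (DMSO stock 15 mM) at seven concentrations across 1–100 μM. Medium renewed, MTT added for 3 h, formazan dissolved in DMSO, absorbance read at 540 nm. […] Triplicate.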

topoisomerase II = topoisomerase II (Homo sapiens, UniProt P11388); experiment: DNA topoisomerase II assay; assay type: biochemical
HT-29 cancer cells [2] = experiment: MTT assay, in vitro antiproliferative activity, HT-29; assay type: cell-based, human; conditions: for TGI (total 100% growth inhibition): HT-29, MTT, 48 hours of drug exposure, unit given; for GI50 / IC50: Homo sapiens, HT-29, 48 h; for GI50: read-out: GI50 (50% growth inhibition); for IC50: read-out: IC50 (half maximal cytotoxic concentration)
Summary of the method: as §1

[3] = MTT assay, normal lung cells; assay type: cell-based, human; conditions: human, MRC5 normal lung cells
Summary of the method: as §1

[4] = test system: healthy lung (MRC5) cells; experiment: MTT assay, normal lung cells; assay type: cell-based, human; conditions: for GI50: Homo sapiens, MRC5, 48 h, read-out: GI50 (50% growth inhibition); for Selectivity: GI50, TGI and IC50 values, MRC5 cells versus cancer cell lines: MRC5 versus DLD-1, HT-29, LoVo
Summary of the method: as §1

DLD-1 cancer cells [5] = experiment: MTT assay, in vitro antiproliferative activity, DLD-1; assay type: cell-based, human; conditions: for TGI (total 100% growth inhibition): DLD-1, MTT, 48 hours of drug exposure; for GI50 / IC50: Homo sapiens, DLD-1, 48 h; for GI50: read-out: GI50 (50% growth inhibition); for IC50: read-out: IC50 (half maximal cytotoxic concentration)
Summary of the method: as §1

DLD-1 cancer cells [6] = experiment: Flow cytometric analysis of apoptosis; assay type: cell-based, human; conditions: DLD-1, at IC50 concentration (KA39 9 μM, etoposide 27 μM)
[7] = test system: topIIα phosphorylation (Ser1106); experiment: TopIIα phosphorylation cell-based ELISA, LoVo; design: species or system human; conditions: for maximum inhibitory effect on topIIα phosphorylation: LoVo cells, at either TGI or IC50 concentrations over 6 or 24 hour treatment; for effect on topIIα phosphorylation: LoVo, 6 hours, KA39 TGI and IC50, KA25 TGI 13.8 μΜ, KA26 TGI 100 μΜ
[8] = test system: topIIα phosphorylation (Ser1106); experiment: TopIIα phosphorylation cell-based ELISA, HT-29; design: species or system human; conditions: HT-29 cells, at either TGI or IC50 concentrations over 6 or 24 hour treatment
[9] = HT-29, IC50 concentration (KA39 19.5 μM), 24 hours
[10] = HT-29, TGI concentration (KA39 15.9 μM, etoposide 69 μM), 48 hours

Sequence of topoisomerase II (P11388 whole entry): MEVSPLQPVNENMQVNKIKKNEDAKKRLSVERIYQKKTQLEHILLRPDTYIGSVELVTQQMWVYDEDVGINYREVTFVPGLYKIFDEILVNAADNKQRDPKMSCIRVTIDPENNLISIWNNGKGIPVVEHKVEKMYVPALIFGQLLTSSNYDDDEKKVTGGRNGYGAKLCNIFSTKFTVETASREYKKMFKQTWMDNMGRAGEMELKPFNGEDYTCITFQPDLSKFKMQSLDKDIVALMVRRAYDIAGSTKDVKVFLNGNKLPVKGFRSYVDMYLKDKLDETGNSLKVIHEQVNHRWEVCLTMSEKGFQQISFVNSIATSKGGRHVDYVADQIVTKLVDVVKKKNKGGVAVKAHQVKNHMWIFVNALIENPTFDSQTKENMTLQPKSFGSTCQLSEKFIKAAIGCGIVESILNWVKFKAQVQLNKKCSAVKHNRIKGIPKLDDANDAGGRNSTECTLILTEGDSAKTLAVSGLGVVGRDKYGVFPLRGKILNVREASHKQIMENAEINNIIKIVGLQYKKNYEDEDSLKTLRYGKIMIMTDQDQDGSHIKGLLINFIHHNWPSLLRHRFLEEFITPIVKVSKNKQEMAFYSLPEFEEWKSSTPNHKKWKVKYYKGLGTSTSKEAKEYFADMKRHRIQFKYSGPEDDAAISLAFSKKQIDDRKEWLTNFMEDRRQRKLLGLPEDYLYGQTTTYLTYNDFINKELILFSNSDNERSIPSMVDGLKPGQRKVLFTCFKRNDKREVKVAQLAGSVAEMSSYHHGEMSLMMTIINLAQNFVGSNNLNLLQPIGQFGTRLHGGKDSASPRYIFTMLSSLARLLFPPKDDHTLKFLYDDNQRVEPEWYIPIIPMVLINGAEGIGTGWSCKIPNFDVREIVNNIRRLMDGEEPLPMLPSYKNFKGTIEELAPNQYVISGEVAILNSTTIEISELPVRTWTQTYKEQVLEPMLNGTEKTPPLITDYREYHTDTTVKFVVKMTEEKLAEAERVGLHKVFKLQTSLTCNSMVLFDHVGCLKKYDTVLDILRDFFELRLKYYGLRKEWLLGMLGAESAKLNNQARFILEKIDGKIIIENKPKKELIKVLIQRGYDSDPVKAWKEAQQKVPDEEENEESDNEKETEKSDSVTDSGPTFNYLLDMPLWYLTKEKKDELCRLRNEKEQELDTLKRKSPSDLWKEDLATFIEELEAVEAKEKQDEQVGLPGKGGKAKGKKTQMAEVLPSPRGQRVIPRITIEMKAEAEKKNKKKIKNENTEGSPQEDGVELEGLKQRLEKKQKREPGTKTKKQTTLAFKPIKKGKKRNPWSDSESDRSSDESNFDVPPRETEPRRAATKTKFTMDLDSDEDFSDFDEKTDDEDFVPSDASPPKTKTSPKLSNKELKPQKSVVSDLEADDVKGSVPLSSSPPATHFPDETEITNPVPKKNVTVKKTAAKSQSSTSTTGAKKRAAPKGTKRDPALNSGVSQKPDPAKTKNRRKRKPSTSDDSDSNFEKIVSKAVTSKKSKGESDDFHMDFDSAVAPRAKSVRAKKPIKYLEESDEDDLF

GI50 (LoVo cancer cells) [µM]	GI50 (HT-29 cancer cells [2]) [µM]	IC50 at 48 h [3] [µM]	GI50 (DLD-1 cancer cells [5]) [µM]	Compound	% of cells in G1 phase (HT-29 cancer cells [1]; [9]) [%]	% of cells in G2/M phase (HT-29 cancer cells [1]; [9]) [%]	% of cells in S phase (HT-29 cancer cells [1]; [9]) [%]	% of cells in SG (SubG1) phase (HT-29 cancer cells [1]; [9]) [%]	% of cells in G1 phase (HT-29 cancer cells [1]; [10]) [%]	% of cells in G2/M phase (HT-29 cancer cells [1]; [10]) [%]	IC50 (LoVo cancer cells) [µM]	TGI (total 100% growth inhibition) (HT-29 cancer cells [2])	IC50 (HT-29 cancer cells [2]) [µM]	GI50 [4] [µM]	TGI (total 100% growth inhibition) (DLD-1 cancer cells [5]) [µM]	IC50 (DLD-1 cancer cells [5]) [µM]	maximum inhibitory effect on topIIα phosphorylation [7] [%]	effect on topIIα phosphorylation [7]	Selectivity: GI50, TGI and IC50 values, MRC5 cells versus cancer cell lines [4]	maximum inhibitory effect on topIIα phosphorylation [8] [%]	also measured
14 ± 0.5	9.5 ± 0.5	> 100	1.8 ± 0.39	COc1cc([C@@H]2c3cc4c(cc3[C@@H](O[C@@H]3O[C@@H]5CO[C@@H](C)O[C@H]5[C@H](O)[C@H]3O)[C@H]3COC(=O)[C@H]23)OCO4)cc(OC)c1O [Etoposide, reference compound]	57.28	5.99	16.50	20.23	26.06	4.37	> 100	69 ± 0.9 µM	> 100	25 ± 0.3	8 ± 0.5	27 ± 0.28					% of cells in S phase (HT-29 cancer cells [1]; [10]): 13.10%; % of cells in SG (SubG1) phase (HT-29 cancer cells [1]; [10]): 55.80%; topoisomerase II reaction product on agarose gel (topoisomerase II): linear DNA; early apoptosis (Q4) (DLD-1 cancer cells [6]; 48 hours): 51.12%; late apoptosis (Q2) (DLD-1 cancer cells [6]; 48 hours): 18.84%; early apoptosis (Q4) (DLD-1 cancer cells [6]; 72 hours): 42.01%; late apoptosis (Q2) (DLD-1 cancer cells [6]; 72 hours): 30.48%
8 ± 0.76	1 ± 0.3	> 100	11.4 ± 0.5	COc1cc(Cc2nnc3sc(/C=C/c4ccc(F)cc4)nn23)c(S(=O)(=O)N(C)C)cc1OC [KA25, (E)-2-((6-(4-Fluorostyryl)-[1,2,4]Triazolo[3,4-b][1,3,4]Thiadiazol-3-Yl)Methyl)-4,5-Dimethoxy-N,N-Dimethylbenzenesulfonamide]							> 100	>100 µM	> 100	15 ± 0.9	65 ± 0.5	> 100	47	less significant inhibition of topIIα phosphorylation	3–5 times	33	
15 ± 0.8	2 ± 0.76	> 100	1.2 ± 0.81	COc1cc(Cc2nnc3sc(/C=C/c4ccc(Cl)cc4)nn23)c(S(=O)(=O)N(C)C)cc1OC [KA26, (E)-2-((6-(4-Chlorostyryl)-[1,2,4]Triazolo[3,4-b][1,3,4]Thiadiazol-3-Yl)Methyl)-4,5-Dimethoxy-N,N-Dimethylbenzenesulfonamide]							> 100	>100 µM	> 100	30 ± 0.9	>100	> 100	18	did not affect the phosphorylation status of topIIα	3–5 times	50	

Compound	GI50 (LoVo cancer cells) [µM]	GI50 (HT-29 cancer cells [2]) [µM]	IC50 at 48 h [3] [µM]	GI50 (DLD-1 cancer cells [5]) [µM]	% of cells in G1 phase (HT-29 cancer cells [1]; [9]) [%]	% of cells in G2/M phase (HT-29 cancer cells [1]; [9]) [%]	% of cells in S phase (HT-29 cancer cells [1]; [9]) [%]	% of cells in SG (SubG1) phase (HT-29 cancer cells [1]; [9]) [%]	% of cells in G1 phase (HT-29 cancer cells [1]; [10]) [%]	% of cells in G2/M phase (HT-29 cancer cells [1]; [10]) [%]	IC50 (LoVo cancer cells) [µM]	TGI (total 100% growth inhibition) (HT-29 cancer cells [2])	IC50 (HT-29 cancer cells [2]) [µM]	GI50 [4] [µM]	TGI (total 100% growth inhibition) (DLD-1 cancer cells [5]) [µM]	IC50 (DLD-1 cancer cells [5]) [µM]	maximum inhibitory effect on topIIα phosphorylation [7] [%]	effect on topIIα phosphorylation [7]	Selectivity: GI50, TGI and IC50 values, MRC5 cells versus cancer cell lines [4]	maximum inhibitory effect on topIIα phosphorylation [8] [%]	also measured
COc1cc(Cc2nnc3sc(-c4cc([N+](=O)[O-])ccc4[N+](=O)[O-])nn23)c(S(=O)(=O)N(C)C)cc1OC [KA39, 2-((6-(2,5-Dinitrophenyl)-[1,2,4]Triazolo[3,4-b][1,3,4]Thiadiazol-3-Yl)Methyl)-4,5-Dimethoxy-N,N-Dimethylbenzenesulfonamide]	2.2 ± 0.2	11.5 ± 0.8	40.5 ± 0.76	3 ± 0.52	46.64	3.74	21.52	27.06	40.95	9.48	10.5 ± 0.15	15.9 µM and 15.9 ± 0.55 µM	19.5 ± 0.9	15 ± 0.36	5 ± 0.76	9 ± 0.76	60	enhanced the phosphorylation status of topIIα	3–5 times	76	% of cells in S phase (HT-29 cancer cells [1]; [10]): 14.66%; % of cells in SG (SubG1) phase (HT-29 cancer cells [1]; [10]): 33.51%; topoisomerase II reaction product on agarose gel (topoisomerase II; pHOT1 supercoiled DNA, KA39 0.1, 1.0, 7.5 and 20 μΜ, non-EB gel): induced the formation of supercoiled DNA in all concentrations used; early apoptosis (Q4) (DLD-1 cancer cells [6]; 48 hours): 17.35%; late apoptosis (Q2) (DLD-1 cancer cells [6]; 48 hours): 13.12%; early apoptosis (Q4) (DLD-1 cancer cells [6]; 72 hours): 20.68%; late apoptosis (Q2) (DLD-1 cancer cells [6]; 72 hours): 20.96%
